From PMC10939825 (Chemistry (Weinheim an der Bergstrasse, Germany), 2024)

Key:
MRSA JE2 = test: Zeta potential of treated bacteria by DLS; type: cell-based, Staphylococcus aureus; conditions: 1 hour treatment
Procedure, shortened: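 Bacteria were cultured 18–20 h, resuspended in PBS and adjusted to 5 X 10^7 CFU/mL. They were treated 1 h with test compound at 10X MIC; test compound was pre-annealed in PBS and aged overnight. Controls were untreated cells, polymyxin B and daptomycin. Zeta potential was then measured by DLS at 25 °C.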

A. baumannii [1] = test: Membrane permeability, PI uptake; type: cell-based, Acinetobacter baumannii; conditions: 1 and 2X MIC, 2 hours
Procedure, shortened: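 Bacteria washed and resuspended at 0.3 McFarland in 5 mM HEPES/20 mM glucose, pH 7.4, with propidium iodide at 7.5 μg/mL final. Test compound was given to MRSA JE2 at 0.5, 1 and 2X MIC and to A. baumannii at 1 and 2X MIC. Controls were untreated cells, polymyxin B and daptomycin. Incubated 2 h at 37°C; fluorescence read at ex 535 nm/em 615 nm.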

E. coli K12 [2] = test: Zeta potential of treated bacteria by DLS; type: cell-based, Escherichia coli; conditions: E. coli K12, PAs at 10X MIC
A. baumannii [3] = test: Membrane depolarization, DiSC 3; type: cell-based, Acinetobacter baumannii; conditions: 1 and 2X MIC, 2 hours
Procedure, shortened: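 Cells suspended at 0.5 McFarland in 5 mM HEPES/20 mM glucose, pH 7.4, with DiSC3(5) at 1 μM final. Test compound at 1 and 2X MIC; controls were untreated cells, polymyxin B and daptomycin. Incubated 2 h at 37°C. Fluorescence read at ex 622 nm/em 670 nm; dye release into medium raises signal.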

E. coli K12 [4] = test: Inner membrane permeabilization assay; type: cell-based, Escherichia coli; conditions: E. coli K12, 0.5, 1 and 2X MIC, monitored for 180 mins, absorbance 415 nm, 37 °C, triplicate
Procedure, shortened: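 Assay for β-galactosidase release into the medium using ONPG as substrate, adapted from a published method. Test compound was dissolved in PBS at 1 mg/mL, annealed at 80 °C for 30 min, aged overnight, then diluted in PBS or media. Controls were polymyxin B (positive) and bacteria with ONPG and PBS (negative). o-Nitrophenol absorbance at 415 nm was read at intervals at 37 °C.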

Substance | change of bacterial zeta potential (MRSA JE2) | PI intensity (membrane permeability) (A. baumannii [1]) | change of bacterial zeta potential (E. coli K12 [2]) | order of activity, DiSC 3(5) (A. baumannii [3]) | order of membrane permeability (ONPG) (E. coli K12 [4])
daptomycin | induces (slightly) the zeta potential to be more negative |  |  |  | 
Polymyxin B [PMB] |  | significant increase in PI intensity | does not show a notable change | PA 26 > PMB > PA 9 | PMB > PA 26 > PA 3 > PA 9
